From ChEMBL document CHEMBL4400551, “Discovery and lead optimisation of a potent, selective and orally bioavailable RARβ agonist for the potential treatment of nerve injury” (Bioorg Med Chem Lett, 2019)
Activity calls are given as the source filed them. No cut-off for these calls is given here.

Assays:
Mus musculus = organism: Mus musculus; experiment: Selectivity ratio of EC50 for GAL4-fused mouse RARalpha LBD expressed in COS-7 cells to EC50 for GAL4-fused mouse RARbeta-LBD expressed in COS-7 cells; format: cell-based
[1] = molecular target: T1, Retinoic acid receptor gamma (Mus musculus, UniProt P18911); experiment: Transactivation of GAL4-fused mouse RARgamma-LBD expressed in COS-7 cells after 24 hrs by bright-Glo reagent based assay; format: cell-based
T1 sequence (P18911 whole entry): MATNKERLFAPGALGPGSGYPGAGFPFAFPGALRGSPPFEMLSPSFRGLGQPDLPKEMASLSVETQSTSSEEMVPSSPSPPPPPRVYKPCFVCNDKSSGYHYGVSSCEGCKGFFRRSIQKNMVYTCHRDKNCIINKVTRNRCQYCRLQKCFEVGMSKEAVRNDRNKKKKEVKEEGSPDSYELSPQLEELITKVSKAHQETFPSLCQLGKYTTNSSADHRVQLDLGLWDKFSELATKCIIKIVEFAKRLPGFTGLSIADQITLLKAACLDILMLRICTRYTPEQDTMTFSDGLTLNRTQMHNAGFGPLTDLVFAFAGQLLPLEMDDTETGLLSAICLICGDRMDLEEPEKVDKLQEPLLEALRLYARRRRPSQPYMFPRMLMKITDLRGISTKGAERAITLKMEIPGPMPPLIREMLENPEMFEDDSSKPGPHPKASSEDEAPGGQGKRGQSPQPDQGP
In short: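 Transactivation assays with mouse RAR α, β and γ ligand binding domains; values usually from three separate experiments, with error about 20% of the mean.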

[2] = Drug uptake in Sprague-Dawley rat brain at 1 to 10 mg/kg, po measured after 8 hrs by LC-MS/MS analysis; format: ADME, organism-based; conditions: in vivo
In short: (§1)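 Oral dosing to rats; brain tissue and plasma levels compared 8 h after dosing.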

CHO-MG = experiment: Agonist activity at RARbeta in CHO-MG cells assessed as increase in neurite length after 24 hrs by immunostaining based assay; format: cell-based; conditions: Cricetulus griseus
In short: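 Cerebellar neurons cultured on a CHO-MAG cell monolayer; 24 hr exposure to vehicle or agonist at 1×10^-8 – 1×10^-6 M. Neurite outgrowth read by immunostaining and neurite length quantification; means of 3 independent experiments; Student's t-test, vehicle versus highest dose.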

CHO-K1 [3] = experiment: Genotoxicity in CHOK1 cells in absence of S9 fraction by micronucleus test; format: toxicity, cell-based, Cricetulus griseus; conditions: chinese hamster
In short: (§2)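 In vitro micronucleus test in CHO-K1 cells, run both with and without S9.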

Rattus norvegicus [4] = experiment: Neuroprotective activity in avulsed rat model assessed as reduction in number of foot slips in a horizontal ladder by injured forelimb at 3 mg/kg, po administered every other day for 4 weeks; format: functional, organism-based
In short: (§3)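 Rats with avulsion injury given 3 mg/kg orally three times a week, every other day; sensory and locomotor function assessed. Mean of n = 8; two-way repeated-measures ANOVA with Tukey's post-hoc test.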

[5] = Drug uptake in Sprague-Dawley rat plasma at 1 to 10 mg/kg, po measured after 8 hrs by LC-MS/MS analysis; format: ADME, organism-based; conditions: in vivo; in short: as §1
[6] = Genotoxicity in Salmonella typhimurium TA100 at 100 uM by Ames test; format: toxicity; conditions: salmonella enterica subsp. enterica serovar typhimurium
In short: (§4)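 Ames test in three bacterial strains.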

Salmonella typhimurium [7] = experiment: Toxicity in Salmonella typhimurium TA1535 at 100 uM; format: organism-based; conditions: salmonella enterica subsp. enterica serovar typhimurium
In short: (§5)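 Bacterial cytotoxicity testing up to 100 μM.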

Salmonella typhimurium [8] = experiment: Toxicity in Salmonella typhimurium TA98 at 100 uM; format: organism-based; conditions: salmonella enterica subsp. enterica serovar typhimurium; in short: as §5
[9] = molecular target: Voltage-gated inwardly rectifying potassium channel KCNH2 (Homo sapiens, UniProt Q12809); experiment: Displacement of [3H]astemizole from human ERG at 10 uM
Sequence of Voltage-gated inwardly rectifying potassium channel KCNH2 (Q12809 whole entry): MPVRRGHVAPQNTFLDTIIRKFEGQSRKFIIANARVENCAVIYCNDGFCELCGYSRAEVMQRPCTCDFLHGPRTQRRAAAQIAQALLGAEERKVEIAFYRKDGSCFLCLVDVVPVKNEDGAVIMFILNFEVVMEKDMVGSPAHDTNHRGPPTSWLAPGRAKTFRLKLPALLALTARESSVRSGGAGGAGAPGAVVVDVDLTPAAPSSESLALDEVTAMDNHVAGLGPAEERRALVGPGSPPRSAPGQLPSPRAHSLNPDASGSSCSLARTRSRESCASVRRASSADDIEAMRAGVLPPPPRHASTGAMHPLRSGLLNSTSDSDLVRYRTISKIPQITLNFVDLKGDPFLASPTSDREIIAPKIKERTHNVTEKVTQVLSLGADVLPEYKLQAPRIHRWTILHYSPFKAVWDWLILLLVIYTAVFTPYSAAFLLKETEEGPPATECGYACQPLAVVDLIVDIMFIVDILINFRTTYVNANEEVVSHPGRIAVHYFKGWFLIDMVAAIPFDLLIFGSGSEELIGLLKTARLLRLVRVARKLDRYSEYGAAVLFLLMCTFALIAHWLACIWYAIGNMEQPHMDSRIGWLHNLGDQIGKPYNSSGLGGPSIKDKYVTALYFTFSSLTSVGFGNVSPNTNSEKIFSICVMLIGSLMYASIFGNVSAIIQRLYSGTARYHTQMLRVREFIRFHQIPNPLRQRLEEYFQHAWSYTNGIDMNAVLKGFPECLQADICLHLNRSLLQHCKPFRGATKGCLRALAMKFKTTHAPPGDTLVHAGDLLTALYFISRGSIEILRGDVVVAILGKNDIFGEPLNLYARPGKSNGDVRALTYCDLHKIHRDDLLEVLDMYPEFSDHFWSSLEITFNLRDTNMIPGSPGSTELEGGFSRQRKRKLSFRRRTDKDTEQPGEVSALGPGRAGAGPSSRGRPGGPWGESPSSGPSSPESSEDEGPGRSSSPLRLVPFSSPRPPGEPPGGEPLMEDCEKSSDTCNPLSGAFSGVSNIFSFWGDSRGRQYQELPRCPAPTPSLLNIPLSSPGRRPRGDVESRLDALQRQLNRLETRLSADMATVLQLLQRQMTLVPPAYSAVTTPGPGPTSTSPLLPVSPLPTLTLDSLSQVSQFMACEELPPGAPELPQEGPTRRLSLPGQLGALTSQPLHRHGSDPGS
In short: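 HERG channel binding assay at 10 μM.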

[10] = Genotoxicity in Salmonella typhimurium TA1535 at 100 uM by Ames test; format: toxicity; conditions: salmonella enterica subsp. enterica serovar typhimurium; in short: as §4
HepG2 = experiment: Cytotoxicity against human HepG2 cells at 50 uM; format: cell-based; conditions: hepg2, 50 µM
In short: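 HepG2 cell toxicity assay; highest concentration tested 50 μM.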

Salmonella typhimurium [11] = experiment: Toxicity in Salmonella typhimurium TA100 at 100 uM; format: organism-based; conditions: salmonella enterica subsp. enterica serovar typhimurium; in short: as §5
[12] = Genotoxicity in Salmonella typhimurium TA98 at 100 uM by Ames test; format: toxicity; conditions: salmonella enterica subsp. enterica serovar typhimurium; in short: as §4
Rattus norvegicus [13] = experiment: Neuroprotective activity in avulsed rat model assessed as reduction in latency for time taken to sense and remove the tape from the paw of the lesioned forelimbs at 3 mg/kg, po administered every other day for 4 weeks; format: functional, organism-based; in short: as §3
[14] = Fraction absorbed in Sprague-Dawley rat at 1 to 10 mg/kg, po by LC-MS/MS analysis; format: ADME, organism-based; conditions: in vivo, read-out: Fabs
In short: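 Rats: oral doses of 1, 3 and 10 mg/kg in 8% ethanol/92% PEG-400; iv reference 0.5 mg/kg in 4% DMSO, 38% PEG-400, 58% (0.9%) NaCl. Fraction absorbed is the mean over the three oral doses relative to the iv dose.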

CHO-K1 [15] = experiment: Genotoxicity in CHOK1 cells in presence of S9 fraction by micronucleus test; format: toxicity, cell-based, Cricetulus griseus; conditions: chinese hamster; in short: as §2

EC50 [1] [nM] | Structure (SMILES) | Ratio EC50 (Mus musculus) | other results
– | Cc1cc(C(=O)O)ccc1-c1noc(-c2cc3c(C)ccc(C)c3o2)n1 | 13 | –
– | Cc1ccc(C)c2oc(-c3nc(-c4ccc(C(=O)O)cc4F)no3)cc12 | 5.5 | –
– | Cc1ccc(C)c2sc(-c3nc(-c4ccc(C(=O)O)cc4)no3)cc12 | 9 | –
5.4 | CCOc1c(Cl)cc(-c2noc(-c3ccc(C(=O)O)cc3)n2)cc1Cl | – | –
– | Cc1ccc(C)c2oc(-c3nc(-c4ccc(C(=O)O)cc4)no3)nc12 | 10 | –
– | Cc1ccc(C)c2oc(-c3nc(-c4ccc(C(=O)O)cc4)no3)cc12 | 13 | Drug uptake [2]: Active; Activity (CHO-MG): Dose-dependent effect; Activity (CHO-K1 [3]): Non-Toxic; Activity (Rattus norvegicus [4]): Active; Drug uptake [5]: Active; Activity [6]: Non-Toxic; Activity (Salmonella typhimurium [7]): Non-Toxic; Activity (Salmonella typhimurium [8]): Non-Toxic; inhibition (INH) [9]: Not Active; Activity [10]: Non-Toxic; Activity (HepG2): Non-Toxic; Activity (Salmonella typhimurium [11]): Non-Toxic; Activity [12]: Non-Toxic; Activity (Rattus norvegicus [13]): Active; Fa [14]: 80%; Activity (CHO-K1 [15]): Non-Toxic
30000 | CCOc1c(Cl)cc(C(=O)Nc2ccc(C(=O)O)cc2)cc1Cl | – | –
– | Cc1cc(-c2noc(-c3cc4c(C)ccc(C)c4o3)n2)ccc1C(=O)O | 6.4 | –
– | Cc1ccc(C)c2oc(-c3nc(-c4ccc(C(=O)O)c(F)c4)no3)cc12 | 7.3 | –
– | CC1(C)CCC(C)(C)c2cc(-c3nc(-c4ccc(C(=O)O)cc4)no3)ccc21 | 17 | –
45 | CCOc1c(Cl)cc(-c2cnc(-c3ccc(C(=O)O)cc3)o2)cc1Cl | – | –
– | CC(C)(C)c1cc(-c2nc(-c3ccc(C(=O)O)cc3)no2)cc(C(C)(C)C)c1 | 2.8 | –
150 | CCOc1c(Cl)cc(-c2nnc(-c3ccc(C(=O)O)cc3)o2)cc1Cl | – | –
– | CCCCOCCOc1nc(-c2ccc(C(=O)O)c(F)c2)sc1C | 5.8 | –
160 | CCOc1c(Cl)cc(-c2csc(-c3ccc(C(=O)O)cc3)n2)cc1Cl | – | –
– | O=C(O)c1ccc(-c2noc(-c3cc4c(C(F)(F)F)ccc(F)c4o3)n2)cc1 | 7.6 | –
